From ChEMBL document CHEMBL1212768, “Screening and quantification of the expression of antibiotic resistance genes in Acinetobacter baumannii with a microarray” (2010)
Values after ≈ are worked out from the molar mass of the structure shown.

Legend:
Assay type in all cases: functional
Acinetobacter baumannii [1] = experiment: Antibacterial activity against Acinetobacter baumannii BM4467 by antimicrobial susceptibility assay
In short: (§1)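 MICs measured by Etest on Mueller-Hinton agar. Disk diffusion on the same medium was used for susceptibility screening. Strains were grown at 37°C in brain heart infusion broth or agar. Mutants were picked from antibiotic gradient plates, taking colonies growing above the normal MIC. Those resistant to several drug classes by diffusion were kept.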

Acinetobacter baumannii [2] = experiment: Antibacterial activity against Acinetobacter baumannii BM4454 by antimicrobial susceptibility assay; in short: as §1
Acinetobacter baumannii [3] = experiment: Antibacterial activity against multidrug-resistant Acinetobacter baumannii BM4675 by antimicrobial susceptibility assay; in short: as §1
Acinetobacter baumannii [4] = experiment: Antibacterial activity against Acinetobacter baumannii BM4587 by antimicrobial susceptibility assay; in short: as §1
Acinetobacter baumannii [5] = experiment: Antibacterial activity against Acinetobacter baumannii CIP70-10 by antimicrobial susceptibility assay; in short: as §1
Acinetobacter baumannii [6] = experiment: Antibacterial activity against multidrug-resistant Acinetobacter baumannii BM4665 by antimicrobial susceptibility assay; in short: as §1
Acinetobacter baumannii [7] = experiment: Antibacterial activity against multidrug-resistant Acinetobacter baumannii BM4666 by antimicrobial susceptibility assay; in short: as §1
Acinetobacter baumannii [8] = experiment: Antibacterial activity against multidrug-resistant Acinetobacter baumannii BM4668 by antimicrobial susceptibility assay; in short: as §1
Acinetobacter baumannii [9] = experiment: Antibacterial activity against multidrug-resistant Acinetobacter baumannii BM4676 by antimicrobial susceptibility assay; in short: as §1
Acinetobacter baumannii [10] = experiment: Antibacterial activity against multidrug-resistant Acinetobacter baumannii AYE by antimicrobial susceptibility assay; in short: as §1

Row | Compound | MIC (Acinetobacter baumannii [1]) [µg/mL] | MIC (Acinetobacter baumannii [2]) [µg/mL] | MIC (Acinetobacter baumannii [3]) [µg/mL] | MIC (Acinetobacter baumannii [4]) [µg/mL] | MIC (Acinetobacter baumannii [5]) [µg/mL] | MIC (Acinetobacter baumannii [6]) [µg/mL] | MIC (Acinetobacter baumannii [7]) [µg/mL] | MIC (Acinetobacter baumannii [8]) [µg/mL] | MIC (Acinetobacter baumannii [9]) [µg/mL] | MIC (Acinetobacter baumannii [10]) [µg/mL]
1 | O=C(N[C@H](CO)[C@H](O)c1ccc([N+](=O)[O-])cc1)C(Cl)Cl [CHLORAMPHENICOL] | 96 (≈ 297 µM) | > 256 | > 256 | 96 (≈ 297 µM) | 48 (≈ 149 µM) | > 256 | > 256 | > 256 | 128 (≈ 396 µM) | > 256
2 | GENTAMICIN | 1.5 | 6 | 24 | 1 | 1.5 | 12 | 1.5 | 1.5 | > 256 | > 256
3 | C[C@H]1[C@H](NC(=O)/C(=N\OC(C)(C)C(=O)O)c2csc(N)n2)C(=O)N1S(=O)(=O)O [AZTREONAM] | 32 (≈ 73.5 µM) | 16 (≈ 36.7 µM) | 32 (≈ 73.5 µM) | 12 (≈ 27.6 µM) | 48 (≈ 110 µM) | 6 (≈ 13.8 µM) | 32 (≈ 73.5 µM) | 48 (≈ 110 µM) | 32 (≈ 73.5 µM) | > 256
4 | CN(C)[C@@H]1C(O)=C(C(N)=O)C(=O)[C@@]2(O)C(O)=C3C(=O)c4c(O)cccc4[C@@](C)(O)[C@H]3C[C@@H]12 [TETRACYCLINE] | 3 (≈ 6.75 µM) | 32 (≈ 72 µM) | 32 (≈ 72 µM) | 1.5 (≈ 3.38 µM) | 1 (≈ 2.25 µM) | 3 (≈ 6.75 µM) | 8 (≈ 18 µM) | 8 (≈ 18 µM) | 12 (≈ 27 µM) | 64 (≈ 144 µM)
5 | CCn1cc(C(=O)O)c(=O)c2cc(F)c(N3CCNCC3)cc21 [NORFLOXACIN] | 1.5 (≈ 4.7 µM) | > 256 | > 256 | 1.5 (≈ 4.7 µM) | 2 (≈ 6.26 µM) | 12 (≈ 37.6 µM) | 4 (≈ 12.5 µM) | 4 (≈ 12.5 µM) | 192 (≈ 601 µM) | > 256
6 | CN(C)c1ccc(O)c2c1C[C@H]1C[C@H]3[C@H](N(C)C)C(O)=C(C(N)=O)C(=O)[C@@]3(O)C(O)=C1C2=O [MINOCYCLINE] | 0.064 (≈ 0.14 µM) | 0.75 (≈ 1.64 µM) | 8 (≈ 17.5 µM) | 0.064 (≈ 0.14 µM) | 0.047 (≈ 0.103 µM) | 0.125 (≈ 0.273 µM) | 0.19 (≈ 0.415 µM) | 0.125 (≈ 0.273 µM) | 1 (≈ 2.19 µM) | 0.5 (≈ 1.09 µM)
7 | CO[C@H]1/C=C/O[C@@]2(C)Oc3c(C)c(O)c4c(O)c(c(/C=N/N5CCN(C)CC5)c(O)c4c3C2=O)NC(=O)/C(C)=C\C=C\[C@H](C)[C@H](O)[C@@H](C)[C@@H](O)[C@@H](C)[C@H](OC(C)=O)[C@@H]1C [RIFAMPIN] | 2 (≈ 2.43 µM) | 2 (≈ 2.43 µM) | > 32 | 1.5 (≈ 1.82 µM) | 4 (≈ 4.86 µM) | 1.5 (≈ 1.82 µM) | 3 (≈ 3.65 µM) | 3 (≈ 3.65 µM) | 2 (≈ 2.43 µM) | 16 (≈ 19.4 µM)
8 | CO/N=C(\C(=O)N[C@@H]1C(=O)N2C(C(=O)[O-])=C(C[N+]3(C)CCCC3)CS[C@H]12)c1csc(N)n1 [CEFEPIME] | 1.5 (≈ 3.12 µM) | 3 (≈ 6.24 µM) | 8 (≈ 16.6 µM) | 0.75 (≈ 1.56 µM) | 1.5 (≈ 3.12 µM) | 8 (≈ 16.6 µM) | 2 (≈ 4.16 µM) | 3 (≈ 6.24 µM) | 32 (≈ 66.6 µM) | > 256
9 | NCC[C@H](O)C(=O)N[C@@H]1C[C@H](N)[C@@H](O[C@H]2O[C@H](CN)[C@@H](O)[C@H](O)[C@H]2O)[C@H](O)[C@H]1O[C@H]1O[C@H](CO)[C@@H](O)[C@H](N)[C@H]1O [AMIKACIN] | 4 (≈ 6.83 µM) | 8 (≈ 13.7 µM) | 96 (≈ 164 µM) | 4 (≈ 6.83 µM) | 6 (≈ 10.2 µM) | 64 (≈ 109 µM) | 6 (≈ 10.2 µM) | 8 (≈ 13.7 µM) | > 256 | 96 (≈ 164 µM)
10 | CC(C)(O/N=C(\C(=O)N[C@@H]1C(=O)N2C(C(=O)[O-])=C(C[n+]3ccccc3)CS[C@H]12)c1csc(N)n1)C(=O)O [CEFTAZIDIME] | 8 (≈ 14.6 µM) | 6 (≈ 11 µM) | > 256 | 4 (≈ 7.32 µM) | 6 (≈ 11 µM) | 3 (≈ 5.49 µM) | 12 (≈ 22 µM) | 16 (≈ 29.3 µM) | > 256 | > 256
11 | O=C(O)c1cn(C2CC2)c2cc(N3CCNCC3)c(F)cc2c1=O [CIPROFLOXACIN] | 0.125 (≈ 0.377 µM) | > 32 | > 32 | 0.094 (≈ 0.284 µM) | 0.125 (≈ 0.377 µM) | 0.5 (≈ 1.51 µM) | 0.38 (≈ 1.15 µM) | 0.38 (≈ 1.15 µM) | 24 (≈ 72.4 µM) | > 32
12 | CCN[C@@H]1C[C@H](N)[C@@H](O[C@H]2OC(CN)=CC[C@H]2N)[C@H](O)[C@H]1O[C@H]1OC[C@](C)(O)[C@H](NC)[C@H]1O [NETILMICIN] | 2 (≈ 4.21 µM) | 16 (≈ 33.6 µM) | 32 (≈ 67.3 µM) | 1.5 (≈ 3.15 µM) | 2 (≈ 4.21 µM) | 64 (≈ 135 µM) | 1.5 (≈ 3.15 µM) | 2 (≈ 4.21 µM) | 12 (≈ 25.2 µM) | 48 (≈ 101 µM)
13 | NC[C@H]1O[C@H](O[C@H]2[C@H](O)[C@@H](O[C@H]3O[C@H](CO)[C@@H](O)[C@H](N)[C@H]3O)[C@H](N)C[C@@H]2N)[C@H](N)C[C@@H]1O [TOBRAMYCIN] | 1.5 (≈ 3.21 µM) | 4 (≈ 8.56 µM) | 12 (≈ 25.7 µM) | 0.75 (≈ 1.6 µM) | 2 (≈ 4.28 µM) | 16 (≈ 34.2 µM) | 1 (≈ 2.14 µM) | 2 (≈ 4.28 µM) | 96 (≈ 205 µM) | 64 (≈ 137 µM)
14 | CN(C)c1cc(NC(=O)CNC(C)(C)C)c(O)c2c1C[C@H]1C[C@H]3[C@H](N(C)C)C(O)=C(C(N)=O)C(=O)[C@@]3(O)C(O)=C1C2=O [TIGECYCLINE] | 0.125 (≈ 0.213 µM) | 3 (≈ 5.12 µM) | 1.5 (≈ 2.56 µM) | 0.094 (≈ 0.161 µM) | 0.125 (≈ 0.213 µM) | 1.5 (≈ 2.56 µM) | 0.38 (≈ 0.649 µM) | 0.5 (≈ 0.854 µM) | 1.5 (≈ 2.56 µM) | 1.5 (≈ 2.56 µM)
15 | CC1(C)S[C@@H]2[C@H](NC(=O)[C@H](C(=O)O)c3ccsc3)C(=O)N2[C@H]1C(=O)O [TICARCILLIN] | 12 (≈ 31.2 µM) | 8 (≈ 20.8 µM) | > 256 | 6 (≈ 15.6 µM) | 24 (≈ 62.4 µM) | 2 (≈ 5.2 µM) | 16 (≈ 41.6 µM) | 24 (≈ 62.4 µM) | > 256 | > 256
16 | C[C@@H](O)[C@H]1C(=O)N2C(C(=O)O)=C(SCCNC=N)C[C@H]12 [IMIPENEM ANHYDROUS] | 0.25 (≈ 0.835 µM) | 0.25 (≈ 0.835 µM) | 2 (≈ 6.68 µM) | 0.19 (≈ 0.635 µM) | 0.25 (≈ 0.835 µM) | 0.5 (≈ 1.67 µM) | 0.19 (≈ 0.635 µM) | 0.25 (≈ 0.835 µM) | > 32 | 1 (≈ 3.34 µM)
17 | CO/N=C(\C(=O)N[C@@H]1C(=O)N2C(C(=O)O)=C(COC(C)=O)CS[C@H]12)c1csc(N)n1 [CEFOTAXIME] | 4 (≈ 8.78 µM) | 4 (≈ 8.78 µM) | > 256 | 3 (≈ 6.59 µM) | 12 (≈ 26.3 µM) | 4 (≈ 8.78 µM) | 6 (≈ 13.2 µM) | 8 (≈ 17.6 µM) | 32 (≈ 70.3 µM) | > 256
